The results in this text go back to ChEMBL document CHEMBL3098078, “Design, Synthesis, and Antiviral Evaluation of Chimeric Inhibitors of HIV Reverse Transcriptase” (ACS Med Chem Lett, 2013).

Activity calls are given as the source filed them. The rule behind the calls is not given here.

The IC50 is the midpoint of a concentration-inhibition curve. A lower IC50 goes with higher potency. The CC50 is the concentration that lowers cell viability or growth by half. Usually EC50 stands for the concentration at which the effect is half-maximal. Read a high EC50 as a less potent agent.

For data set [1], the target named is Human immunodeficiency virus type 1 reverse transcriptase (Human immunodeficiency virus 1) (UniProt Q72547). Nature of the data set: Ratio of d4T IC50 to compound IC50 for HIV-1 6His-tagged reverse transcriptase p66/p51.
Data set [2] deals with Human immunodeficiency virus 1. Kind of data set: Antiviral activity against HIV1 3B infected in human MT2 cells after 5 days by MTT assay. In kind it is functional, organism-based. In outline: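 HIV-1 IIIB replication in MT-2 cell culture, with MTT read-out following a previously published protocol. The nucleoside form was tested. d4T and ddC (NRTI) and TMC120 (NNRTI) were run alongside as positive controls.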

Data set [3] relates to Human immunodeficiency virus 1. Nature of the data set: Ratio of d4T EC50 to compound EC50 for HIV1 3B infected in human MT2 cells. In kind it is functional.
In another data set the test system is MT2. Kind of data set: (§1) Cytotoxicity against human MT2 cells after 5 days by MTT assay. The note with it: mt2, 120 h. In kind it is cell-based. In outline: (§2)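 MT-2 cells infected with HIV-1 IIIB are read by MTT assay following a previously published protocol. Inhibition of viral replication gives EC50, and the cytotoxicity read-out gives CC50.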
For orientation: Tetrazolium assays rely on reduction of a dye to a coloured formazan, in cell work by metabolically active cells.

The target of data set [4] is Human immunodeficiency virus type 1 reverse transcriptase (Human immunodeficiency virus 1, UniProt Q72547). Nature of the data set: Inhibition of HIV-1 6His-tagged reverse transcriptase p66/p51-mediated TTP incorporation into D23/D36 primer/template preincubated for 15 mins followed by D23/D36 primer/template and TTP addition measured after 15 mins by PAGE analysis. A digest of the protocol:
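Steady-state competition assay measuring inhibition of HIV-1 RT-catalysed TTP incorporation opposite template A into radiolabeled D23/D36 primer/template. Products are resolved on gel across increasing inhibitor concentrations, with a reference NNRTI positive control at 250 nM. Percent RT activity loss is plotted against inhibitor concentration to derive IC50.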

Data set [5] is described as follows: Selectivity index, ratio of CC50 for human MT2 cells to EC50 for HIV1 3B. In kind it is toxicity, cell-based. Particulars: read-out: Ratio CC50/EC50.
Data set [6] has as its target Human immunodeficiency virus type 1 reverse transcriptase (Human immunodeficiency virus 1) (UniProt Q72547). Kind of data set: Binding affinity to HIV-1 6His-tagged reverse transcriptase p66/p51 assessed as compound incorporation into D23/D36 primer/template at 50 uM after 60 mins by PAGE analysis in presence of MgCl2. A digest of the protocol:
(§3)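 Single-turnover incorporation by HIV-1 RT of the chimeric triphosphate as substrate, using radiolabeled D23/D36 primer/template (template base pairs with TTP). Reactions are sampled at a 0 time point, and a negative control lacks Mg2+. Products are resolved by gel electrophoresis to detect an elongated primer band. A mispaired D23/D36B primer/template (dC opposite template dGMP) serves as a comparison.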

A short description of data set [7]: as §1. The data set is classed as cell-based. The note with it: MT2 cells. In outline: as §2
Data set [8] has as its target Human immunodeficiency virus type 1 reverse transcriptase (Human immunodeficiency virus 1) (UniProt Q72547). Kind of data set: Binding affinity to HIV-1 6His-tagged reverse transcriptase p66/p51 assessed as compound incorporation into D23/D36 primer/template at 50 uM after 60 mins by PAGE analysis. In outline: as §3

As to `Cc1cc(C#CCCCCCCCC(=O)NCc2cn([C@H]3C[C@H](O)[C@@H](CO[PH](=O)O)O3)c(=O)[nH]c2=O)cc(C)c1Oc1ccnc(Nc2ccc(C#N)cc2)n1`, in data set [1], the Ratio IC50 turned out to be 3000. Moreover, in data set [2], the outcome was Active. For the same molecule, the “Ratio EC50” value in data set [3] was determined as 16. For the same molecule, in the data set on MT2, the Activity entry is “Toxic”. In data set [4], the IC50 was 4.3 nM. In addition, the selectivity ratio in data set [5] worked out at 27. Also, the result in data set [6] was inactive.

Molecule `Nc1ccn([C@H]2CC[C@@H](CO)O2)c(=O)n1` [ZALCITABINE] came in with a 50% cytotoxic concentration (CC50) at 120 h in [7] of 4000 nM.

Regarding `Cc1cc(C#CCCCCCCCC(=O)NCc2cn([C@H]3C[C@H](O)[C@@H](COP(=O)(O)OP(=O)(O)OP(=O)(O)O)O3)c(=O)[nH]c2=O)cc(C)c1Oc1ccnc(Nc2ccc(C#N)cc2)n1`, in data set [1], the Ratio IC50 came to 2000. In data set [8], the result was inactive. The molecule also showed a concentration for half-maximal inhibition (IC50) in [4] of 6 nM. Further, the outcome in [6] was Active.

In the case of `Cc1cc(C)c(Nc2ccnc(Nc3ccc(C#N)cc3)n2)c(C)c1` [DAPIVIRINE], the CC50 at 120 h in data set [7] is 1900 nM. That is a single-digit micromolar value.

Molecule `Cc1cn([C@H]2C=C[C@@H](CO)O2)c(=O)[nH]c1=O` [STAVUDINE] had an EC50 in [2] (Human immunodeficiency virus 1, 3B, MT2, 120 h) of 3.6 µM. Moreover, in [7], the CC50 at 120 h was 2200 nM.

`Cc1cc(C#CCCCCCCCC(=O)NCc2cn([C@H]3C[C@H](O)[C@@H](CO)O3)c(=O)[nH]c2=O)cc(C)c1Oc1ccnc(Nc2ccc(C#N)cc2)n1`: the “Ratio EC50” value in [3] amounted to 30. Besides, the selectivity ratio in data set [5] worked out at 18.
